The text below walks through data of ChEMBL document CHEMBL3112573, “Design, synthesis and evaluation of acridine and fused-quinoline derivatives as potential anti-tuberculosis agents” (Eur J Med Chem, 2014).

Molecules are shown by their SMILES. Converted amounts (≈) assume the structure as drawn. The source made the active and inactive calls.

For data set [1], the system named is Mycobacterium tuberculosis. Description: Antimicrobial activity against Mycobacterium tuberculosis H37Rv SRI 1345 incubated for 7 days under aerobic condition by low-oxygen recovery assay. Format: functional, organism-based.
Data set [2] relates to Mycobacterium tuberculosis. Description: Antimicrobial activity against Mycobacterium tuberculosis H37Rv SRI 1345 incubated for 7 days under anaerobic condition followed by exposure to gaseous condition measured after 7 days by low-oxygen recovery assay. Format: functional, organism-based. In outline: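 Microplates set up as for MIC testing, then held anaerobically (automated jar gassing) 7 days at 37 °C, moved to ambient air with 5% CO2 for 7 days; wells scored visually for turbidity/clearing. Result = lowest concentration visually inhibiting growth. Duplicates with sterility, growth and rifampin or isoniazid controls.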

Data set [3] can be described thus: Cytotoxicity against mouse J774 cells assessed as cell viability at 10-fold above MIC relative to control. Type of data set: cell-based. Conditions: read-out: Activity. In outline: (§1)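 Uninfected J774 macrophages run in parallel to the infection assay (RPMI 1640, 1% FBS, 37 °C, 5% CO2), exposed to the same three concentrations (mid bracketing primary-screen MIC, ten-fold below and above); MTT proliferation read-out reported as percent viability.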

Data set [4] relates to Mycobacterium tuberculosis. Description: Antimicrobial activity against Mycobacterium tuberculosis H37Rv SRI 1345 assessed as growth inhibition at MIC after 7 days by broth microdilution assay relative to control. Format: functional. In short, it runs like this:
(§2)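 Broth microdilution per CLSI in Middlebrook 7H9 + OADC; ten two-fold dilutions; inoculum targeted 1.0 × 10^6 CFU/mL M. tuberculosis; 37 °C, ~90% humidity, 7 days. Wells scored visually for turbidity, partial or complete clearing; MIC = lowest concentration visually inhibiting growth; percent inhibition at the MIC also recorded. Duplicates; rifampin or isoniazid positive control, medium-only and organism-only controls.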
(In general: In broth dilution the organism is exposed to a series of concentrations in liquid medium.)

Data set [5] in a line: Cytotoxicity against mouse J774 cells assessed as cell viability at MIC relative to control. Type of data set: cell-based. Conditions: read-out: Activity. In outline: as §1
The subject of data set [6] is Mycobacterium tuberculosis. Description: Antimicrobial activity against Mycobacterium tuberculosis H37Rv SRI 1345 infected in mouse J774 cells assessed as intracellular growth inhibition at 10-fold above MIC after 7 days relative to control. Type of data set: functional. In outline:
(§3)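 Murine J774 cells in RPMI 1640 + L-glutamine/FBS, 37 °C, 5% CO2; seeded 2.0 × 10^5 per well in 10% FBS, overnight, then 1% FBS to halt division. After 24 h infected with H37Rv at MOI 5 for 4 h, washed; drug at three concentrations (mid bracketing primary-screen MIC, ten-fold below and above) for 7 days. SDS lysis, DNase, plating on 7H10 for CFU; log reduction day 0 to day 7; duplicates, rifampin control.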

Data set [7] has as its system Mycobacterium tuberculosis. Description: Antimicrobial activity against Mycobacterium tuberculosis H37Rv SRI 1345 infected in mouse J774 cells assessed as intracellular growth inhibition at 10-fold below MIC after 7 days relative to control. Type of data set: functional. In outline:
as §3

For data set [8], the system named is Mycobacterium tuberculosis. Description: Antimicrobial activity against Mycobacterium tuberculosis H37Rv SRI 1345 assessed as growth inhibition after 7 days by broth microdilution assay. Format: functional. The conditions noted are these: H37Rv SRI 1345, 168 h. In outline:
as §2

Data set [9] relates to Mycobacterium tuberculosis. In words: Antimicrobial activity against Mycobacterium tuberculosis H37Rv SRI 1345 infected in mouse J774 cells assessed as intracellular growth inhibition at MIC after 7 days relative to control. Type of data set: functional. In outline: as §3
Data set [10] relates to Mycobacterium tuberculosis. Description: Antimicrobial activity against Mycobacterium tuberculosis H37Rv after 7 days by BacTiter-Glo assay. Conditions: 168 h. Type of data set: functional, organism-based. In outline: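 H37Rv in 384-well format, 10-point dose response, compounds serially diluted 1:2 from 100 thru 0.195 (top of range); DMSO carrier as 100% growth control, high amikacin as background, lower amikacin (MIC-approximating) control. After 7 days, equilibrated to room temperature, BacTiter-Glo added, 20 min at room temperature, luminescence (ATP) read.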

Data set [11] is described as follows: Cytotoxicity against mouse J774 cells assessed as cell viability at 10-fold below MIC relative to control. Conditions: read-out: Activity. Type of data set: cell-based. In short, it runs like this:
as §1

Data set [12] relates to Mycobacterium tuberculosis. In words: Bactericidal activity against Mycobacterium tuberculosis H37Rv SRI 1345 after 18 to 24 hrs. Conditions: for MBC: Mycobacterium tuberculosis, H37Rv SRI 1345, read-out: MBC99.9. Format: functional. In short, it runs like this: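 Following MIC testing, diluted aliquots from wells lacking macroscopic growth plated on Middlebrook 7H10 agar, 16–21 days at 37 °C, colonies counted. MBC = lowest concentration giving 99.9% kill over the MIC period (18–24 h); >40 colonies taken as rejection value; uncountable plates reported TNTC.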

For orientation: MIC means the smallest concentration in the dilution series that meets the test's criterion for growth inhibition. By IC50 is commonly meant the concentration that gives 50% inhibition. A lower IC50 goes with greater potency in that assay. For orientation: IC90 means the point of the concentration-response curve where the effect stands at 90%. Low readings indicate greater potency, high ones weaker potency. For the molecule `O=[N+]([O-])c1ccc2nc3c(c(-c4ccccc4)c2c1)CCCC3`, the result in data set [1] and in data set [2] was Active. For the same molecule, the viability stood at 25% in [3], 63% in data set [5] and 67% in data set [11]. In addition, the “growth inhibition (GI)” value in [4] stood at 52%. Also, the “fold change (FC)” value was 1.72 in data set [6], 1.8 in data set [7] and 1.25 in data set [9]. Moreover, the MIC in [8] worked out at 12.5 µg/mL (≈ 41.1 µM). Further, the midpoint of inhibition in data set [10], the IC50, lay at 44.4 µM. The concentration for an effect of 90% (IC90) in data set [10] is more than 100 µM.
In data set [10], `CC[C@@H](CO)NCCN[C@@H](CC)CO` [ETHAMBUTOL] displayed an IC50 of less than 1.56 µM and an IC90 of 32.8 µM.
As to `O=[N+]([O-])c1ccc2nc3c(c(-c4ccccc4)c2c1)CCCCC3`, the result in data set [1] and in [2] was Active. Further, the viability in data set [3] was less than 10%; in data set [5] it was 79%; in data set [11], 82%. In addition, the “growth inhibition (GI)” value in [4] is given as 76%. The “fold change (FC)” value worked out at 1.41 in data set [6], 1.24 in data set [7] and 1.19 in data set [9]. Also, in data set [8], the minimum inhibitory concentration (MIC) amounted to 75 µg/mL (≈ 236 µM). Moreover, the IC50 in data set [10] stood at 61.9 µM. Further, in data set [10], the IC90 is 95.4 µM.
Regarding `Clc1ccc2nc3c(c(-c4ccccc4)c2c1)Cc1ccccc1-3`, in data set [10], the IC50 is more than 100 µM and the 90% effect concentration (IC90) is more than 100 µM.
`CCc1nc(N)nc(N)c1-c1ccc(Cl)cc1` [PYRIMETHAMINE]: in [10], the half-inhibitory concentration (IC50) is 5 µM and the 90% effect concentration (IC90) was determined as 5 µM.
With `CC1(C)CC(=O)c2c(nc3ccc([N+](=O)[O-])cc3c2-c2ccccc2)C1`, in data set [10], the half-inhibitory concentration (IC50) was more than 100 µM and the IC90 is more than 100 µM.
With `NNC(=O)c1ccncc1` [ISONIAZID], in data set [10], the IC50 was determined as 0.18 µM and the concentration for an effect of 90% (IC90) is 0.29 µM.
For `Clc1ccc2nc3c(c(-c4ccccc4)c2c1)CCC3`, the outcome in data set [1] and in data set [2] was Active. Moreover, the viability in data set [3] is less than 10%; in data set [5], 79%; in data set [11] it was 86%. Besides, the “growth inhibition (GI)” value in data set [4] worked out at 88%. In addition, the “fold change (FC)” value in data set [6] came out at 3.12; in [7], 1; in data set [9] it was 1.82. Moreover, the minimum inhibitory concentration (MIC) in data set [8] is 12.5 µg/mL (≈ 44.7 µM). In [12], this molecule registered a CFU of 0. Moreover, the MBC in data set [12] was determined as 50 µg/mL (≈ 179 µM). The concentration for half-maximal inhibition (IC50) in data set [10] was 73.4 µM. Also, in data set [10], the concentration for an effect of 90% (IC90) was more than 100 µM.
Turning to `Clc1ccc2nc3c(c(-c4ccccc4)c2c1)CCCCC3`, in [10], the IC50 is more than 100 µM and the concentration for an effect of 90% (IC90) is more than 100 µM.
For the molecule `Clc1ccc2nc3c(c(-c4ccccc4)c2c1)-c1ccccc1C3`, in [10], the IC50 is more than 100 µM and the 90% effect concentration (IC90) was more than 100 µM.
In the case of `O=C1c2ccccc2-c2nc3ccc(Cl)cc3c(-c3ccccc3)c21`, in data set [10], the IC50 was more than 100 µM and the IC90 was more than 100 µM.
In [10], `N[C@@H]1CONC1=O` [CYCLOSERINE] gave a concentration for half-maximal inhibition (IC50) of 12.5 µM and an IC90 of 13.5 µM.
In data set [10], `O=C1c2ccccc2-c2nc3ccc([N+](=O)[O-])cc3c(-c3ccccc3)c21` yielded an IC50 of more than 100 µM and an IC90 of more than 100 µM.
In data set [10], `Clc1ccc2nc3c(c(-c4ccccc4)c2c1)CCCC3` gave an IC50 of more than 100 µM and an IC90 of more than 100 µM.
With `NCC[C@H](O)C(=O)N[C@@H]1C[C@H](N)[C@@H](O[C@H]2O[C@H](CN)[C@@H](O)[C@H](O)[C@H]2O)[C@H](O)[C@H]1O[C@H]1O[C@H](CO)[C@@H](O)[C@H](N)[C@H]1O` [AMIKACIN], in [10], the 50% inhibitory concentration (IC50) turned out to be 0.07 µM and the IC90 came out at 0.08 µM.
In data set [10], `O=[N+]([O-])c1ccc2nc3c(c(-c4ccccc4)c2c1)Cc1ccccc1-3` returned an IC50 of more than 100 µM and an IC90 of more than 100 µM.
Take `CC1(C)CC(=O)c2c(nc3ccc(Cl)cc3c2-c2ccccc2)C1`: in data set [10], the IC50 was more than 100 µM and the IC90 was more than 100 µM.
As for `CO[C@H]1/C=C/O[C@@]2(C)Oc3c(C)c(O)c4c(O)c(c(/C=N/N5CCN(C)CC5)c(O)c4c3C2=O)NC(=O)/C(C)=C\C=C\[C@H](C)[C@H](O)[C@@H](C)[C@@H](O)[C@@H](C)[C@H](OC(C)=O)[C@@H]1C` [RIFAMPIN], the viability in data set [3] is 78%; in [5], 86%; in [11], 82%. Further, in data set [4], the “growth inhibition (GI)” value is given as 65%. In addition, the “fold change (FC)” value in data set [6] is 1.85; in [7], 0.46; in data set [9], 1.83. Moreover, in [8], the minimal inhibitory concentration (MIC) amounted to 0.049 µg/mL (≈ 0.0595 µM). This molecule registered a CFU in [12] of 39. In data set [12], the MBC came to 1.56 µg/mL (≈ 1.9 µM). The IC50 in data set [10] turned out to be 0.02 µM. The molecule further showed an IC90 in data set [10] of 0.02 µM.
